For series [1], the target named is Cytochrome P450 2D6 (Homo sapiens, UniProt P10635). As to the kind of experiment: Time dependent inhibition of CYP2D6 (unknown origin). The class given is ADME.
Series [2] concerns Rattus norvegicus. The series is described as follows: Reversal of haloperidol-induced catalepsy in po dosed rat. The class given is functional, organism-based. An outline of the steps:
(§1)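 Rat haloperidol-induced catalepsy model with oral test dosing at 0.3, 1 and 3 mg/kg alongside vehicle-treated controls. Read-out is latency to withdraw, also expressed as % reversal of catalepsy. Groups compared by ANOVA.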

The target of series [3] is CYP2D6 (Homo sapiens, UniProt P10635). As to the kind of experiment: Inhibition of CYP2D6 in human liver microsomes using dextromethorphan as substrate preincubated for 15 mins followed by NADPH addition and measured after 8 mins by LC-MS/MS analysis. In kind it is ADME. The conditions noted are these: human, liver microsomes, probe dextromethorphan; time 23 min; read-out: INH. An outline of the steps:
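Cocktail CYP450 inhibition assay run in human liver microsomes.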
(In general: Liver microsomes are a subcellular fraction often used to study metabolism.)

Series [4] addresses T1, Muscarinic acetylcholine receptor M4 (Homo sapiens, UniProt P08173).
T1 sequence (P08173 whole entry): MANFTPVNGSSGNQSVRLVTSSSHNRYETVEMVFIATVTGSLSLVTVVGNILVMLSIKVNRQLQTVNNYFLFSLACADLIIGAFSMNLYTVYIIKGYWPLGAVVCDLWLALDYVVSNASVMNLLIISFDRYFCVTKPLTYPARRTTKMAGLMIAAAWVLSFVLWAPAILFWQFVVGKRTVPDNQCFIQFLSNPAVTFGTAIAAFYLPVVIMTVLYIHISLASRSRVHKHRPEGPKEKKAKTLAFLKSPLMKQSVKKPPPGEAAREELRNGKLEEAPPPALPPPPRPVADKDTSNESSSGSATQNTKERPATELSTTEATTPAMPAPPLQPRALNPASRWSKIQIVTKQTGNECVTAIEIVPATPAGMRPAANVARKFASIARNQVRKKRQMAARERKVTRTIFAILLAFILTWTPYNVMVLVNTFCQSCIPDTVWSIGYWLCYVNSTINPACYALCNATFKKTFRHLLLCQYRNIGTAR
As to the kind of experiment: Antagonist activity at human muscarinic acetylcholine M4 receptor expressed in CHO cells assessed as inhibition of acetylcholine-induced calcium mobilization. The conditions noted are these: read-out: IC50. In kind it is functional, cell-based. For orientation: Calcium flux is commonly read through the fluorescence of an indicator in the cells.

The nature of series [5]: Tmax in CD-1 mouse at 3 mg/kg, po measured upto 24 hrs by LC-MS/MS analysis. The class given is ADME, organism-based. The conditions noted are these: in vivo. An outline of the steps:
(§2)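 Pharmacokinetics in Sprague-Dawley rat, CD-1 mouse and beagle dog. Intravenous dose was 1 mg/kg in each species. Oral doses were given as a suspension: 10 mg/kg in rat, 3 mg/kg in mouse and dog. Each parameter is the mean of two to three animals.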

The target of series [6] is T2, Muscarinic acetylcholine receptor M2 (Homo sapiens, UniProt P08172).
T2 sequence (P08172 whole entry): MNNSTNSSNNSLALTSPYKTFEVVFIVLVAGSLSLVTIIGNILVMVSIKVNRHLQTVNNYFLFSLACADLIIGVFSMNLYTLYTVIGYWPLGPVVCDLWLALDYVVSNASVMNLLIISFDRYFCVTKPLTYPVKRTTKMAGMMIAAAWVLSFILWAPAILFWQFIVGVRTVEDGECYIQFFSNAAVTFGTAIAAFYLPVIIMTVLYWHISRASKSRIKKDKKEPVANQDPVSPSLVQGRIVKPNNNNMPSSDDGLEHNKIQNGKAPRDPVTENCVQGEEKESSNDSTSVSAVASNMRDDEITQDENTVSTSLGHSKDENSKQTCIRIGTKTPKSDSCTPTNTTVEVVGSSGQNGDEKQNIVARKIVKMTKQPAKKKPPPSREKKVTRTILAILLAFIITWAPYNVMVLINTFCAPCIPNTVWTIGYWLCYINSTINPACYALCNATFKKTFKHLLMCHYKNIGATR
The series is described as follows: Antagonist activity at human muscarinic M2 receptor expressed in CHO cells co-expressing Gqi5 assessed as inhibition of acetylcholine-induced calcium mobilization. In kind it is functional, cell-based. An outline of the steps: (§3)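 CHO cells stably transfected with the given human mAChR subtype. Compound added before an EC80 concentration of acetylcholine; antagonism read as calcium mobilization. One independent determination in triplicate.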

Series [7] in a line: Kinetic solubility of compound at pH 6.8. The conditions noted are these: buffer, read-out: Kinetic_solubility. The class given is physicochemical. An outline of the steps: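 Kinetic solubility measured at pH 6.8.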
The target in series [8] is T3, Sigma non-opioid intracellular receptor 1 (Homo sapiens, UniProt Q99720). As to the kind of experiment: Inhibition of human sigma1 receptor at 10 uM relative to control.
The nature of series [9]: Clearance in Beagle dog plasma at 1.0 mg/kg, iv measured upto 24 hrs by LC-MS/MS analysis. The class given is ADME, organism-based, Canis lupus familiaris. The essentials: (§4)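 Single iv and oral (suspension) dosing; iv/po doses 1/10 mg/kg in SD rat, 1/3 mg/kg in CD-1 mouse and beagle dog. Plasma PK parameters are means from two to three animals per species.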
The target of series [10] is Muscarinic acetylcholine receptor M5 (Homo sapiens, UniProt P08912). The series is described as follows: Antagonist activity at human muscarinic M5 receptor expressed in CHO cells co-expressing Gqi5 assessed as inhibition of acetylcholine-induced calcium mobilization. In kind it is functional. An outline of the steps: as §3
Series [11] deals with Cytochrome P450 2C19 (Homo sapiens, UniProt P33261). The series is described as follows: Time dependent inhibition of CYP2C19 (unknown origin). In kind it is ADME.
Series [12] addresses Muscarinic acetylcholine receptor M1 (Homo sapiens, UniProt P11229). The series is described as follows: Antagonist activity at human muscarinic M1 receptor expressed in CHO cells co-expressing Gqi5 assessed as inhibition of acetylcholine-induced calcium mobilization. In kind it is functional. An outline of the steps:
as §3

Series [13] concerns the target CYP2B6 (Homo sapiens, UniProt P20813). The series is described as follows: Induction of CYP2B6 in human hepatocytes. In kind it is ADME, cell-based, Hepatocyte.
In series [14] the target is T4, Muscarinic acetylcholine receptor M4 (Rattus norvegicus, UniProt P08485).
T4 sequence (P08485 whole entry): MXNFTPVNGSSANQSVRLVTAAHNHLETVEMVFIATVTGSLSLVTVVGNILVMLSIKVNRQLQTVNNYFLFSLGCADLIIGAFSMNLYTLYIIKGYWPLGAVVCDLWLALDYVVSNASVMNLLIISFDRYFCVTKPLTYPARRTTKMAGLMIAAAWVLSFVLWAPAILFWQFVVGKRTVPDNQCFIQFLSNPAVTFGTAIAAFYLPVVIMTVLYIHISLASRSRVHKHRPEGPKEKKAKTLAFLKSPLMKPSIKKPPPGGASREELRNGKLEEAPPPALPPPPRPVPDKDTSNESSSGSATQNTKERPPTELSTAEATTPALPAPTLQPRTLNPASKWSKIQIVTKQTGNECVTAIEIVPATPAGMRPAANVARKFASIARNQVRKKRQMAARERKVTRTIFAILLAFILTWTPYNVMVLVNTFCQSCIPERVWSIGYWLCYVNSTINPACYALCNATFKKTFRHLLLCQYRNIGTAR
As to the kind of experiment: Displacement of [3H]NMS from rat muscarinic receptor M4 expressed in CHO cell membranes incubated for 3 hrs by radiometric scintillation counting analysis. Also noted: species or system Cell membrane.

The nature of series [15]: Volume of distribution at steady state in CD-1 mouse at 1.0 mg/kg, iv measured upto 24 hrs by LC-MS/MS analysis. The class given is ADME, organism-based. The conditions noted are these: in vivo, read-out: Vdss. The essentials:
as §2

Series [16] deals with Rattus norvegicus. As to the kind of experiment: Effect on haloperidol-induced catalepsy in rat assessed as reduction in mean latency to withdraw at 1 mg/kg, po (reference value: 43.4 +/- 4.3 sec). The class given is functional. An outline of the steps: as §1
Series [17] concerns the target T3, Sigma non-opioid intracellular receptor 1. As to the kind of experiment: Inhibition of human sigma1 receptor by radioligand binding assay.
Series [18] in a line: Cmax in Sprague-Dawley rat at 10 mg/kg, po measured upto 24 hrs by LC-MS/MS analysis. In kind it is ADME, organism-based. Also noted: route oral, dose 10 mg/kg, time <=24. The conditions noted are these: in vivo. The essentials:
as §4

pEC50, pIC50, pKi: −log10 of the molar value. Converted amounts (≈) assume the structure as drawn.

T3 sequence (Q99720 whole entry): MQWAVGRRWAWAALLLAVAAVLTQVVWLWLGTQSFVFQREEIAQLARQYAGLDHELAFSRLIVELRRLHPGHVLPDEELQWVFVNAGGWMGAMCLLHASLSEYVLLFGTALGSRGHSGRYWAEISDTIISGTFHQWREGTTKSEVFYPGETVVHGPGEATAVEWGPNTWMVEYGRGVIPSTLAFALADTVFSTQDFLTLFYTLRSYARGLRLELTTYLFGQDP
Muscarinic acetylcholine receptor M5, sequence (P08912 whole entry): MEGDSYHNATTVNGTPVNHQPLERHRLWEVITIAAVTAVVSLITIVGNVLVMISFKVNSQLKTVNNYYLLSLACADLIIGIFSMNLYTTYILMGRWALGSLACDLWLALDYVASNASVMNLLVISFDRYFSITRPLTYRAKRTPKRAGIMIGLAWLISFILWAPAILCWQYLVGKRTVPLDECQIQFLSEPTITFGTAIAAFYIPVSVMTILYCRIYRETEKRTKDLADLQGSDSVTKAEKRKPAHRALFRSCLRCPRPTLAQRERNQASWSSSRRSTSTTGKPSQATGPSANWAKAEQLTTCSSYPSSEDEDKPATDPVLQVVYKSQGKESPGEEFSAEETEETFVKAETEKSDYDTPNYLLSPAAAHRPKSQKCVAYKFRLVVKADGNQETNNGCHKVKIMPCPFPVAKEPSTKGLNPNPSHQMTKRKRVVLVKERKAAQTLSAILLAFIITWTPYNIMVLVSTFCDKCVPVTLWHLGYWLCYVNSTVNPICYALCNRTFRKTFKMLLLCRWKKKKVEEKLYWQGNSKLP
Muscarinic acetylcholine receptor M1, sequence (P11229 whole entry): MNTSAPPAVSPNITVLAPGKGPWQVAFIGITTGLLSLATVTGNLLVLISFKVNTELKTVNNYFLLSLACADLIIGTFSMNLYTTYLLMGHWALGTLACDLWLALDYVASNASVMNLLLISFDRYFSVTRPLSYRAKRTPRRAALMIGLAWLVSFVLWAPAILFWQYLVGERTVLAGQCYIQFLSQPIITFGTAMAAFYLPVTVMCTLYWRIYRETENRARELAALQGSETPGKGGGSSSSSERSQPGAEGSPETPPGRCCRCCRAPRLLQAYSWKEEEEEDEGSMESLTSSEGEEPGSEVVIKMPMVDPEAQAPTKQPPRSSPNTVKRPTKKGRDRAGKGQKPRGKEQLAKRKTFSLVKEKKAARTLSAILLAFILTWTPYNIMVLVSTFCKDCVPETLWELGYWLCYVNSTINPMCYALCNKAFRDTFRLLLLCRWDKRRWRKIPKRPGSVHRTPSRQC
CYP2D6, sequence (P10635 whole entry): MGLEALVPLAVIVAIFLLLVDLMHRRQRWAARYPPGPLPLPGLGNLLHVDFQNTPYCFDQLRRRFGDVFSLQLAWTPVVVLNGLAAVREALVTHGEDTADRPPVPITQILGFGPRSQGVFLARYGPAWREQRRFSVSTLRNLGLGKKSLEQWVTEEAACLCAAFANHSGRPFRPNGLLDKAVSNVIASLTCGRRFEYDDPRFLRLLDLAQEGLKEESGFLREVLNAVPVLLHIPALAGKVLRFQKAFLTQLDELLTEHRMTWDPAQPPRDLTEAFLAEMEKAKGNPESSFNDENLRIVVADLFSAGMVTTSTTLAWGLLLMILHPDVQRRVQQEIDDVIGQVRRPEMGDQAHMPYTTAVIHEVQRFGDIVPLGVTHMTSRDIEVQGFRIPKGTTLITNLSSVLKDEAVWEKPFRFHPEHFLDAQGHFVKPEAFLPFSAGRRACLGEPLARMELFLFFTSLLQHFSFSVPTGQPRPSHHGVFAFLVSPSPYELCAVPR
Cytochrome P450 2D6, sequence (P10635 whole entry): as above
Cytochrome P450 2C19, sequence (P33261 whole entry): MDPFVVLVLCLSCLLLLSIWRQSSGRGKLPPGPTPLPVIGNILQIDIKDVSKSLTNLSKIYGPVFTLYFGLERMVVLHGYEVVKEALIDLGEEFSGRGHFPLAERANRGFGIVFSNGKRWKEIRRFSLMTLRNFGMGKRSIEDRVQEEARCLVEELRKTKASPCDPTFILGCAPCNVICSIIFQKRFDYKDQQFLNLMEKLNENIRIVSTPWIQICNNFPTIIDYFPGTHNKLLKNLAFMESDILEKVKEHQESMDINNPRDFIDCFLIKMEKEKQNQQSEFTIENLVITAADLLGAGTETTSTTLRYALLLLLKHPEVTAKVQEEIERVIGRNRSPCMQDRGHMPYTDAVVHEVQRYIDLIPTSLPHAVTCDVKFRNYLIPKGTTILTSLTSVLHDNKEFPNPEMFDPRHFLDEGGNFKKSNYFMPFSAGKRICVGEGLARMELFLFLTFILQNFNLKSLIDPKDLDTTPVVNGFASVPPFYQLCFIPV
CYP2B6, sequence (P20813 whole entry): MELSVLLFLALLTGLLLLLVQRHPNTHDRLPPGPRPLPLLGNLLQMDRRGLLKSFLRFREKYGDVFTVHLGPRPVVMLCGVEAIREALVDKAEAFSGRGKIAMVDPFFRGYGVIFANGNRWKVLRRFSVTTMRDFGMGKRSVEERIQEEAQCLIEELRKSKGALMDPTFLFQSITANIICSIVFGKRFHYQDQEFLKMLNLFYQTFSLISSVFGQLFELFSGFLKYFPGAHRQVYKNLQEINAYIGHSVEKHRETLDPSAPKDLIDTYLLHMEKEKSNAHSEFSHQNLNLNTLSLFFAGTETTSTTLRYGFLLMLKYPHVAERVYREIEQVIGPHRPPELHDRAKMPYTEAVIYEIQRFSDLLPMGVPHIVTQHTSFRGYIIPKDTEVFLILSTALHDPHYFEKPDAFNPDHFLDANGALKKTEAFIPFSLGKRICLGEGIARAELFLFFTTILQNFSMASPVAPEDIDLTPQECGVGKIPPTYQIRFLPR

As for `Fc1cc(F)c(F)c(-c2ccc(N[C@H]3C[C@@H]4CN(CC5CCOCC5)C[C@@H]4C3)nn2)c1`, the pIC50 in series [1] is under 4.00; in series [4], 8.39; in series [6], 5.46; in [10], under 5.00; in [11] it was under 4.00; in series [12] it was under 5.00. In addition, in series [14], the pIC50 was 6.84. For the same compound, the Activity result is “Dose-Dependent Effect” in [2] and 21.3 s in [16]. The IC50 at 8 min in series [3] was over 30000 nM. The Tmax in series [5] came out at 6.67 h. Also, the solubility kinetic in series [7] stood at 85.1 µM (≈ 36.8 µg/mL). In addition, the inhibition in series [8] stood at 101%. The clearance in series [9] is 43 mL/min/kg. For the same compound, in series [13], the pEC50 is 5.72. In [15], the Vd worked out at 10.6 L/kg. Further, the pKi in series [17] is 7.77. For the same compound, the Cmax in series [18] worked out at 17000 ng/mL.

For orientation: pIC50 means the negative decadic logarithm of the IC50, by convention in mol/L. One may read the Tmax as the time at which the peak concentration occurs. The term inhibition denotes the change of the read-out against control, counted positive when it falls. Broadly, the clearance is the volume of plasma or blood freed of the substance per unit of time. Higher therefore signals a high capacity for elimination. Usually pEC50 stands for −log10 of the EC50, conventionally taken in molar units. Usually pKi stands for the Ki on a negative log10 scale, so that one unit is a factor of ten. A lower pKi goes with a high Ki. What is called Cmax is the highest concentration seen after dosing.

(Values after ChEMBL document CHEMBL4837245, “Discovery of VU6028418: A Highly Selective and Orally Bioavailable M4 Muscarinic Acetylcholine Receptor Antagonist” (ACS Med Chem Lett, 2021).)
